Experimental data: ChEMBL document CHEMBL1157130, “Cytotoxic naphthoquinones from Alkanna cappadocica ( perpendicular)” (J Nat Prod, 2010)

Key:
HT-29 = test: Cytotoxicity against human HT-29 cells after 48 hrs by MTT assay; type: functional, cell-based; conditions: HT-29, 48 h
How it was run: (§1)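 Cells grown in RPMI 1640 or DMEM-Ham's F12 with 10% FBS, 2 mmol/L L-glutamine, penicillin/streptomycin, at 37 °C, 5% CO2. Exponential-phase cells seeded at 6000/well, incubated 24 h, then exposed 48 h to 0.1–10 µM compound (DMSO ≤0.1% final). MTT 0.5 mg/mL added for 3 h, formazan dissolved in DMSO, read at 570-690 nm. IC50 from % viability; three independent assays, triplicate wells.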

MDA-MB-231 = test: Cytotoxicity against human MDA-MB-231 cells after 48 hrs by MTT assay; type: functional, cell-based; conditions: MDA-MB-231, 48 h; how it was run: as §1
PC-3 = test: Cytotoxicity against human PC3 cells after 48 hrs by MTT assay; type: functional, cell-based; conditions: PC-3, 48 h; how it was run: as §1
NIH3T3 = test: Cytotoxicity against mouse 3T3 cells after 48 hrs by MTT assay; type: cell-based; conditions: NIH3T3, 48 h; how it was run: as §1
AU565 = test: Cytotoxicity against human AU565 cells after 48 hrs by MTT assay; type: functional, cell-based; conditions: AU565, 48 h; how it was run: as §1
HepG2 = test: Cytotoxicity against human HepG2 cells after 48 hrs by MTT assay; type: functional, cell-based; conditions: HepG2, 48 h; how it was run: as §1
LNCaP = test: Cytotoxicity against human LNCAP cells after 48 hrs by MTT assay; type: functional, cell-based; how it was run: as §1
MCF7 = test: Cytotoxicity against human MCF7 cells after 48 hrs by MTT assay; type: functional, cell-based; conditions: MCF7, 48 h; how it was run: as §1
HeLa = test: Cytotoxicity against human HeLa cells after 48 hrs by MTT assay; type: functional, cell-based; how it was run: as §1
SK-BR-3 = test: Cytotoxicity against human SKBR3 cells after 48 hrs by MTT assay; type: functional, cell-based; conditions: SK-BR-3, 48 h; how it was run: as §1
DU-145 = test: Cytotoxicity against human DU145 cells after 48 hrs by MTT assay; type: functional, cell-based; conditions: DU-145, 48 h; how it was run: as §1
SAOS-2 = test: Cytotoxicity against human Saos2 cells after 48 hrs by MTT assay; type: functional, cell-based; conditions: SAOS-2, 48 h; how it was run: as §1
[1] = Cytotoxicity against human Hep3B cells after 48 hrs by MTT assay; type: functional, cell-based, Hep 3B2; how it was run: as §1
Vero = test: Cytotoxicity against african green monkey Vero cells after 48 hrs by MTT assay; type: cell-based; conditions: Chlorocebus sabaeus; how it was run: as §1

COc1cccc2c1C(=O)c1c(O)c3c(c(O)c1C2=O)C[C@@](O)(C(=O)CO)C[C@@H]3O[C@H]1C[C@H](N)[C@H](O)[C@H](C)O1 [DOXORUBICIN]
IC50 (HT-29): 2.05 µM
IC50 (MDA-MB-231): 2 µM
IC50 (PC-3): 3.16 µM
IC50 (NIH3T3): 3.7 µM

COc1ccc(O)c2c1C(=O)C=C([C@H](CC=C(C)C)OC(C)=O)C2=O
IC50 (HT-29): 0.62 µM
IC50 (MDA-MB-231): 0.09 µM
IC50 (PC-3): 0.78 µM
IC50 (AU565): 0.59 µM
IC50 (HepG2): 0.87 µM
IC50 (LNCaP): 11 µM
IC50 (MCF7): 14.1 µM
IC50 (HeLa): 0.66 µM
IC50 (SK-BR-3): 0.44 µM
IC50 (DU-145): 7.41 µM
IC50 (SAOS-2): 13.8 µM
IC50 [1]: 10.2 µM
IC50 (Vero): 0.59 µM
IC50 (NIH3T3): 0.66 µM

COc1cc([C@@H]2c3cc4c(cc3[C@@H](O[C@@H]3O[C@@H]5CO[C@@H](C)O[C@H]5[C@H](O)[C@H]3O)[C@H]3COC(=O)[C@H]23)OCO4)cc(OC)c1O [ETOPOSIDE]
IC50 (HT-29): 30.4 µM
IC50 (MDA-MB-231): 23.2 µM
IC50 (PC-3): 69.5 µM
IC50 (NIH3T3): 63 µM

COc1ccc(O)c2c1C(=O)C=C([C@H](CC=C(C)C)OC(=O)C=C(C)C)C2=O
IC50 (HT-29): 0.59 µM
IC50 (MDA-MB-231): 0.26 µM
IC50 (PC-3): 0.42 µM
IC50 (AU565): 0.75 µM
IC50 (HepG2): 0.97 µM
IC50 (LNCaP): 11.4 µM
IC50 (MCF7): 14.8 µM
IC50 (HeLa): 0.82 µM
IC50 (SK-BR-3): 0.83 µM
IC50 (DU-145): 8.55 µM
IC50 (SAOS-2): 14.5 µM
IC50 [1]: 11.8 µM
IC50 (Vero): 0.79 µM
IC50 (NIH3T3): 4.67 µM

CC(C)=CC[C@H](O)C1=CC(=O)c2c(O)ccc(O)c2C1=O [ALKANNIN]
IC50 (HT-29): 4.03 µM
IC50 (MDA-MB-231): 4.27 µM
IC50 (PC-3): 3.25 µM
IC50 (AU565): 0.9 µM
IC50 (HepG2): 3.8 µM
IC50 (LNCaP): 10.7 µM
IC50 (MCF7): 3.06 µM
IC50 (HeLa): 0.91 µM
IC50 (SK-BR-3): 0.78 µM
IC50 (DU-145): 5.02 µM
IC50 (SAOS-2): 2.31 µM
IC50 [1]: 3.84 µM
IC50 (Vero): 0.7 µM
IC50 (NIH3T3): 5.21 µM

CC(=O)O[C@@H](CC=C(C)C)C1=CC(=O)c2c(O)ccc(O)c2C1=O [ACETYLALKANNIN]
IC50 (HT-29): 10.5 µM
IC50 (MDA-MB-231): 8.47 µM
IC50 (PC-3): 11 µM
IC50 (AU565): 0.88 µM
IC50 (HepG2): 7.41 µM
IC50 (LNCaP): 11.5 µM
IC50 (MCF7): 7.05 µM
IC50 (HeLa): 6.75 µM
IC50 (SK-BR-3): 1.66 µM
IC50 (DU-145): 6.65 µM
IC50 (SAOS-2): 4.93 µM
IC50 [1]: 6.06 µM
IC50 (Vero): 0.76 µM
IC50 (NIH3T3): 7.73 µM

COc1ccc(O)c2c1C(=O)C(CCC=C(C)C)=CC2=O
IC50 (HT-29): 5.98 µM
IC50 (MDA-MB-231): 5.11 µM
IC50 (PC-3): 7.48 µM
IC50 (AU565): 7.08 µM
IC50 (HepG2): 8.05 µM
IC50 (LNCaP): 11.1 µM
IC50 (MCF7): 11.9 µM
IC50 (HeLa): 6.38 µM
IC50 (SK-BR-3): 6.52 µM
IC50 (DU-145): 12.1 µM
IC50 (SAOS-2): 12.5 µM
IC50 [1]: 24.5 µM
IC50 (Vero): 6.39 µM
IC50 (NIH3T3): 6.57 µM

CC(C)=CCCC1=CC(=O)c2c(O)ccc(O)c2C1=O [DEOXYSHIKONIN]
IC50 (HT-29): 5.12 µM
IC50 (MDA-MB-231): 5.08 µM
IC50 (PC-3): 4.29 µM
IC50 (AU565): 0.92 µM
IC50 (HepG2): 0.9 µM
IC50 (LNCaP): 12.2 µM
IC50 (MCF7): 0.79 µM
IC50 (HeLa): 0.85 µM
IC50 (SK-BR-3): 0.69 µM
IC50 (DU-145): 1.24 µM
IC50 (SAOS-2): 0.85 µM
IC50 [1]: 6.02 µM
IC50 (Vero): 0.66 µM
IC50 (NIH3T3): 5.84 µM

COc1ccc(O)c2c1C(=O)C=C(CCC=C(C)C)C2=O
IC50 (HT-29): 5.09 µM
IC50 (MDA-MB-231): 1.19 µM
IC50 (PC-3): 6.81 µM
IC50 (AU565): 0.88 µM
IC50 (HepG2): 7.64 µM
IC50 (LNCaP): 10.9 µM
IC50 (MCF7): 16 µM
IC50 (HeLa): 0.91 µM
IC50 (SK-BR-3): 2.2 µM
IC50 (DU-145): 8.71 µM
IC50 (SAOS-2): 20.4 µM
IC50 [1]: 15.8 µM
IC50 (Vero): 0.98 µM
IC50 (NIH3T3): 5.18 µM

CC(C)=CC[C@H](OC(=O)C=C(C)C)C1=CC(=O)c2c(O)ccc(O)c2C1=O
IC50 (HT-29): 0.8 µM
IC50 (MDA-MB-231): 0.32 µM
IC50 (PC-3): 1.1 µM
IC50 (AU565): 0.62 µM
IC50 (HepG2): 1 µM
IC50 (LNCaP): 11.3 µM
IC50 (MCF7): 5.15 µM
IC50 (HeLa): 0.96 µM
IC50 (SK-BR-3): 0.68 µM
IC50 (DU-145): 4.81 µM
IC50 (SAOS-2): 0.84 µM
IC50 [1]: 4.09 µM
IC50 (Vero): 0.32 µM
IC50 (NIH3T3): 0.77 µM
